From PubChem BioAssay
A selection: hits, their analogues and other compounds. The true share with any hit is near 1.5%.
Hck Nef HTS: inhibitors of Nef-activated human Hck kinase, primary screen, biochemical, Z-Lyte FRET, 384-well, Hck-YEEI. inhibition, % at 20 µM. Tyrosine-protein kinase HCK (Homo sapiens), P08631. AID 463187, 2010. Recombinant Hck-YEEI plus Nef, Z-Lyte FRET kinase assay. 0.68% of 220,000 active;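 active means Hck-Nef kinase inhibition above about 50%, limit read from the data; inactive means inhibition below that limit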;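 further: 0% = DMSO with Hck plus Nef and 100% = Hck alone without Nef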
CaV13 ICDI inh: Primary screen for inhibitors of IQ motif and Ca2+-dependent inactivation inhibitor domain binding in CACNA1D, Förster resonance energy transfer in living cells, …; inhibition, % at 12.3 µM; HEK cells, CFP/YFP FRET ICDI-IQ, plate reader, 10 min; percent FRET-ratio fall versus neutral wells; 0.098% of 340,000 active; AID 743397;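 active means mean replicate inhibition of at least 30% and at least 1% of replicates passing that level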;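 further: 0% = median of the neutral control wells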
RanGTP-Impb inh: inhibitors of RanGTP-importin-beta interaction, primary screen, biochemical, FRET, CFP-Ran, YFP-importin-beta, homogeneous; cell-free CFP-Ran/YFP-importin-beta FRET ratio; inhibition, % (concentration not given with the values); 1.1% of 300,000 active; AID 2216, 2009;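 active means more than half of the replicate wells show a fall in the fluorescence ratio signal beyond about 16%, limit read from the data, passing the limit was not always enough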;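 further: 0% = DMSO wells and 100% = Ran loaded with GDP instead of GTP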
Runt-SMMHC FRET: inhibitors of RUNX1 Runt–CBFb-SMMHC binding, primary screen, biochemical, FRET, Cerulean-Runt, Venus-CBFb-SMMHC, uHTS; 0.74% of 220,000 active; Cerulean-Runt/Venus-CBFb-SMMHC FRET ratio 530/480, 1 h; Runt-related transcription factor 1 (Homo sapiens) + Core-binding factor subunit beta …; AID 1434, 2008; inhibition, % at 20 µM;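 active means mean inhibition across duplicate retests at 20 µM reaching about 50%, limit read from the data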;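 further: 0% = DMSO wells and 100% = wells with excess untagged CBFb-SMMHC; inhibitors lower the FRET ratio by blocking Runt binding to CBFb-SMMHC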
Target sequence (Q01196 whole entry, looked up): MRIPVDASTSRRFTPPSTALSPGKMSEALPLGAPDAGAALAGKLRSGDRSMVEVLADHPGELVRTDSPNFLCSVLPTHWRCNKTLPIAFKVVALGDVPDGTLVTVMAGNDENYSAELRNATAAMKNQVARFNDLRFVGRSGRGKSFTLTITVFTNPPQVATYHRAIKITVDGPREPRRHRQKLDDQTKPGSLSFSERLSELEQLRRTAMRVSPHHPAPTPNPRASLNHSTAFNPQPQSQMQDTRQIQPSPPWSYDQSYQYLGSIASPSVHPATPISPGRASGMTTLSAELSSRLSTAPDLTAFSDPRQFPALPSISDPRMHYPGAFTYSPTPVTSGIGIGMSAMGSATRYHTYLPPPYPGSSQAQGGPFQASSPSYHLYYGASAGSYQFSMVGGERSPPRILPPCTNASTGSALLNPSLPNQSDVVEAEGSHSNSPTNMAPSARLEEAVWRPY
Target sequence (Q13951 whole entry, looked up): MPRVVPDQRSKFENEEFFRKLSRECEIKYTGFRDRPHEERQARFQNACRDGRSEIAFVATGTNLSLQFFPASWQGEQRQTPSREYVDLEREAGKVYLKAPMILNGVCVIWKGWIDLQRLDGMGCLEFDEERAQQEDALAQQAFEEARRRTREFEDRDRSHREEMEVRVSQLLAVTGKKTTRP
Runt-CBFb FRET: inhibitors of RUNX1 Runt–CBFb binding, primary screen, biochemical, FRET, Cerulean-Runt, Venus-CBFb, uHTS; Runt-related transcription factor 1 (Homo sapiens) + Core-binding factor subunit beta …; Cerulean-Runt/Venus-CBFb FRET ratio 530/480, 1 h; inhibition, % at 20 µM; 0.46% of 220,000 active; AID 1496, 2009;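 active means inhibition over about 50% at 20 µM in the single-dose screen, limit read from the data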;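 further: 0% = DMSO wells and 100% = excess unlabeled CBFb competitor control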
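Assay system: Cerulean-Runt domain / Medium: Tris 50 mM pH 7.5, KCl, K2SO4, 0.01% BSA / Timing: protein complex preformed 1 h, compound exposure 1 h, room temperature, dark / Measured by: FRET, excitation 422 nm, emission at 530 and 480 nm / Evaluation: loss of energy transfer signal / Control set: 5 µM unlabeled CBFb as full-inhibition high control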
Hck-Nef confirm: retest of Hck:Nef kinase inhibitor hits, confirmation, biochemical, Z-Lyte FRET, 384-well, p-Tyr peptide counterscreen; shares compounds with Hck Nef HTS; Recombinant Hck-YEEI:Nef, Z-Lyte FRET kinase assay; calls only at 10 µM; 28% of 1,300 active;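 active means average inhibition of at least 50%, with Z-scores no higher than 3 in both the phospho-tyrosine peptide and fluorescence counterscreens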
Active calls of the source: *; i = inactive; ? = inconclusive; · = no result shown; + = active, no number.

SMILES	Hck Nef HTS	CaV13 ICDI inh	RanGTP-Impb inh	Runt-SMMHC FRET	Runt-CBFb FRET	Hck-Nef confirm
COc1ccc(CN2CCC(n3nccc3NC(=O)C3CCCC3)CC2)cc1	·	-5	1	·	·	·
O=C1CC2(CCN(C(=O)C3CC(=O)N(c4ccc(F)cc4)C3)CC2)Oc2ccccc21 (centres undefined)	·	-5	4	·	·	·
CN=c1scc(-c2ccco2)n1/N=C/c1ccc(O)c(O)c1	51*	-5	-2	9	7	i
Cc1c(O)ccc2c(CN3CCN(CCO)CC3)cc(=O)oc12	63*	-3	56*	79*	5	i
N#Cc1ccc(CSc2nnc(NC(=O)c3ccc4ncsc4c3)s2)cc1	68*	-5	2	-49	-6	i
CCC(=O)Nc1cccc(C2=NOC3(C2)C[C@@H](C(N)=O)N(C(=O)CC(c2ccccc2)c2ccccc2)C3)c1 (some centres undefined)	27	-2	-3	-4	2	·
N#C/C(=C(/O)COC(=O)Cc1c[nH]c2ccccc12)c1nc2ccccc2[nH]1	60*	-4	1	13	6	+
O=c1c2cc(O)c(O)cc2oc2cc(O)c(C3OC(CO)C(O)C(O)C3O)c(O)c12 (centres undefined)	·	·	-40	·	·	·
COc1ccc(NS(=O)(=O)c2cccc(C(=O)N/N=C(\C)c3ccc(-n4ccnc4)cc3)c2)cc1	59*	·	-2	-8	2	i
Oc1c(Cl)cc(Cl)cc1/C=N/Nc1ncc(Br)cn1	17	-5	-2	-15	-2	·
COC(OC)C1(CCc2ccccc2)NC(=O)NC1=O (centres undefined)	·	-4	·	·	·	·
O=C(Nc1ccccc1Br)C1CCN(S(=O)(=O)c2cccs2)CC1	·	-6	·	·	·	·
Cc1ccnc(Nc2nc(-c3ccc(O)cc3O)cs2)c1	·	0	6	·	·	·
COC(=O)C1=C(C)N=C2SC(C#N)=C(N)N2C1c1cc(OC)c(OC)c(OC)c1 (centres undefined)	-1	·	13	17	-1	·
CCC(C)Oc1cc(-c2ccnc(Nc3cccc(Cl)c3)n2)ccn1 (centres undefined)	25	-3	0	0	3	·
OCCCNc1cc(-c2ccnc(Nc3cccc(Cl)c3)n2)ccn1	85*	-10	-3	3	1	+
COc1ccc(C(=O)N2CCCC(CNC(=O)c3ccccc3Cl)C2)o1 (centres undefined)	·	-5	?	·	·	·
COc1nc(-c2cccc([N+](=O)[O-])c2)nc2ccccc12	21	-4	-3	0	-1	·
COCCNC(=O)/C(C#N)=C/c1ccc(N2CCOCC2)o1	0	-5	50*	14	5	·
COc1ccc(NC(=O)c2cc([N+](=O)[O-])ccc2O)cc1	52*	-6	-4	1	-2	i
Oc1[nH]c2ccccc2c1N=Nc1ncnc2c1oc1ccccc12	56*	-1	-6	-11	-2	i
Cc1nc2ccccc2c(=O)n1Cc1ccco1	2	-3	-9	-3	1	·
O=C(N/N=C/c1coc2ccccc2c1=O)c1cc(O)cc(O)c1	63*	11	·	-46	-12	+
Cc1cc(C)c2c(=O)n(CC(=O)Nc3ccc(Cl)cc3)sc2n1	-43	-2	-6	47	0	·
CCOc1ccccc1Oc1c(C)oc2c(CN3CCN(C)CC3)c(O)ccc2c1=O	2	-8	·	2	-1	·
SMILES	Hck Nef HTS	CaV13 ICDI inh	RanGTP-Impb inh	Runt-SMMHC FRET	Runt-CBFb FRET	Hck-Nef confirm
COc1ccc2[nH]cc(CCNC(=O)COc3ccc4ccc(=O)oc4c3)c2c1	·	·	-3	·	·	·
CCOC(=O)NCCOC(=O)Nc1ccc(Cl)cc1	58*	-18	-2	-4	2	i
O=C(c1nc2ccc(Cl)cn2c1CNCCn1ccnc1)N1CCCCCCC1	14	-6	-2	4	1	·
O=C(c1cnn(C(=O)COc2ccc(Cl)cc2)c1)c1ccccc1O	50*	1	2	2	-2	+
CCOC(=O)N1CCN(Cc2cc(Cl)c3cccnc3c2O)CC1	17	-4	44*	-6	4	·
CCCCCC/C(C)=C1/SC(=S)NC1=O	0	-8	-4	0	·	·
O=C(NC(=O)c1ccc(Cl)cc1)Nc1ccc(-c2cnco2)cc1	60*	·	-1	-1	-2	i
NC(=O)C1CCN(C(=O)C2CCN(C(=O)Nc3ccccc3)CC2)CC1	·	-6	·	·	·	·
Cc1cc(C)c2nc(-c3ccccn3)cc(C(=O)Nc3ccc(S(=O)(=O)Nc4onc(C)c4C)cc3)c2c1	71*	·	-4	-14	3	+
Oc1c(/C=C/C=C/C=Nc2ccccc2)sc(=S)n1Cc1ccccc1	50*	-5	0	-6	17	i
O=C(CCc1ccc(O)cc1)N/N=C/c1coc2ccccc2c1=O	67*	-5	2	3	0	+
Cc1ccc(C(=O)NNc2cc(N3CCCC3)nc(N3CCCC3)n2)cc1	1	·	?	10	-1	·
CC(C)N1CC(O)=C(c2nc3ccccc3[nH]2)C1=N	56*	-7	0	-3	0	+
O=C(Nc1ccc(N2CCCC2)cc1)C(c1ccccc1)c1ccccc1	59*	-4	-4	6	3	i
O=C1/C(=C\c2ccco2)SC(=S)N1C1CCS(=O)(=O)C1 (centres undefined)	69*	-5	-2	-2	30	i
COc1ccc(NC(=O)CN2C(=O)/C(=C3\SC(=S)N(C4CCS(=O)(=O)C4)C3=O)c3ccccc32)cc1 (centres undefined)	99*	-3	2	2	15	+
COc1ccc(-n2c(N)cc(=O)[nH]c2=O)cc1	52*	·	6	0	0	i
CCOC(=O)Cc1csc(NC(=O)COc2ccc(C)c(C)c2)n1	53*	9	-1	·	·	i
